Test results published in the RNAGym collection of RNA variant scans (doi:10.1126/science.aae0568).
Fewer inactive variants are shown than the library holds.

B1: tRNA (parent)
chain: GUUCCGUUGGCGUAAUGGUAACGCGUCUCCCUCCUAAGGAGAAGACUGCGGGUUCGAGUCCCGUACGGAACG

Variants of: B1
Assay: yeast fitness relative to wild type (ratio to wild type); higher = fitter; tRNA-Arg(CCU), competitive growth, 37 C, YPD
Procedure, shortened: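 The tRNA-Arg(CCU) gene variants were made by chemical synthesis with a 3% per-site mutation rate at 69 sites and inserted at the native genomic locus of Saccharomyces cerevisiae. After pooling, the strains were competed in YPD at 37°C for 24 hours in six parallel replicates. Gene amplicons from the start population and each end population were read by 100-nucleotide paired-end sequencing, and Darwinian fitness relative to wild type was taken from genotype frequency changes. Genotypes needed ≥ 100 starting reads, and estimates < 0.5 were set to 0.5.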

Point of comparison: GUUCCGUUGGCGCAAUGGUAACGCAUCUCCUUCCUAACGAGAAGACUGCGGGUUCGAGUCCCGUACGGAACG, yeast fitness 0.659. Against it:
- GUUCCGUUGGCGUAAUGAUAACGUGUCUCCCUCCUAAGGAGAAGACGGCGGGUUCGAGUCCCGUACGGAACG — lower, ≤ 0.5
- GUUCAGUUGGCGUAAUGGUAACGCGUCUCCCUCUUAAGGAGAAGACUGAGGAUUCGAGUCCCGUACGGAACG — lower, ≤ 0.5
- GUUCCGUUGGCGUAAUGGUAACGCGUCUCCCUCCUAAGGAGAAGACUCCGGGUUCGGGUCCCAUACGGAACG — lower, ≤ 0.5
- GUUCUGUUGGCGUAAUGGUAACGCGUCUCCCUCCUAAGGAGAAGACUGCGGGUUCGAGUCACGUACAGAACG — lower, 0.576
- GUUCCGUUGGGGUACUGGUAACGCGUCUCCCUCCUAAGGAGAAGACUGCGGGUUCGAGUCCCGUACGGACCG — lower, ≤ 0.5
- GAUCGGUUGGCGUAAUGGUAACGCGUCUCCCUCCUAAGGGGAAGACUGCGGGUUCGAGUCCCGUACGGAACG — lower, 0.564
- GUUCCGUUGGCGUAAUGGUAACGCGUCUCCCUCCUAAGGAGAAGGCUGCGGGUUCGAAUCCCGAACGGAACG — higher, 0.71
- GUUCCGUUGGCGUAUUGGUAACGCGUCUCCCUCCUAAGGAGAAGACAGCGGGUUCGUGUCCCGUACGGAACG — higher, 0.719
- GUUCCGGUGGCGUAAUGGUAACGCGUCUCCCUCCUAUGGAGAAGACUGCGGGUUCGAGUCCCGUACGGAUCG — lower, 0.542
- GUUCCGUUGGCGUAAUGGUAACGCGUCUCCCUCCUAAGGGGAAGACUGCGGGUUUAAGUCCCGGACGGUACG — lower, ≤ 0.5
- GUUCCGUUGGCGUAAUGGUAACGCGUCUCCCUCCUAAGGAGAGGACUGCGGGUUCGAGCCCCGUACGGAACG — higher, 0.863
- GUUCCGUUGGCGUAAUGGUAAGGCGUCUCCCUCCUAAGGAGCAGACUGCGGGUUCGAGUCCCGUAGUGAACG — lower, ≤ 0.5
- GUUCUGUUGACGUAAAGGUAACGCGUCUCCCUCCUAAGGAGAAGACUGCGGGUUCGAGUCCCGUGCGGAACG — lower, ≤ 0.5
- GUUCCGUUGGCGUAAUGGUAACGCGUCUCCCUCCUAAGGAGAAGUCUGCGGGUUCAAGUCCCGUACGGCACG — higher, 0.766
- GUUCCGUUGACGUAAUGGUAACCCGUCUUCCUCCUCAGGAGAAGACUGCGGGUUCGAGUCCCGUACGGAACG — lower, 0.532
- GUUCCGUUGGCGUAAUGGUAACGCGUCUCCCUCUUAAGGAGAAGAGUGCGGGUUCGACUUCCGUAGGGAACG — lower, ≤ 0.5
- GUUCCGUUGGCGUAAUGGUAACGCGUCUCCCUCUUAGGGAGAAGAUUGCGGGUUCGAGUCACGUACGGAACG — lower, 0.589
- GUUCCGUUGGCGUAAUGGUAAUGCGUCUCCCUUCUAAGGAGAAGACUGCGGGUUCGAGUCCCGUACGGAACG — higher, 0.717
- GUUCCGUUAGCGUCAUGGUAAGGCGUCUCCCUCCUAAGGAGAAGCCUGCGCGUUCGAGUCCCGCACGGAACG — lower, ≤ 0.5
- GUUCCGUAGACGUAAUGGUAACGCGUCUCCCUCCUAAGGAGACGACUGCGGGUUCGAGUCCCGUACGGAACG — lower, 0.646
- GUUCCGUUGGCGUAAUGGUAACGCGUCUCCCUCCUAUGGAGCAGACUCCGGGUUCGAGUCCCGUACGGAUCG — lower, ≤ 0.5
- GUUCCGUUGGCGUAAUGGUAACGCGUCUCCCUCCUAUGGAGAAGAAUGCGGGUUCGAGUCCCGUACGGAACG — higher, 0.816
- GUUCCGUUGGCGCAAUGGUAAGGCGUAUCCCUCCUAAGGAGAAGACUGCGCGUUCGAGUCCCGUACGGAACG — lower, ≤ 0.5
- GUUCCGUUGGCGUAAUGGUAACGCGUCUCCCUGCUAAGGAGCAGACUGCGGGUUCGAGUCCCGUAGGGAGCG — lower, ≤ 0.5
- GUUCCGUUGGCGUAAUGGUAACGCGUCUCCCUCCUAAGGAGAAGACUGCGGGUUCGAGUCCUGUAAGGAACG — higher, 0.686
- GUUCCAUUGGCGUAAUGGUAACGCGCCUACCUCCUAAGGAGAAGACUGCGGGUUCGAGUCCCGUACGGAACG — lower, ≤ 0.5
- GUUCCGCUGGCGUAAUGGUAACGCGUCUCCCUCCUAAGGAGAAGACUACGGGUUCGAGUCCCGUACGGCACG — higher, 0.695
- GGUCCGUUGCCGUAAUGGUAACGCGUCUCCCUCCUAAGGGGAAGACUGCGGGUUCGGGUCCCGUACGGAACG — lower, ≤ 0.5
- GUUCCGUUGGCGUAUUGGUAACGCGUCUCCCUCCUUAGGAGAAGACUGCGGGUUCGAGUCCCGUACGGAACG — lower, ≤ 0.5
- GUUACGUUGGCGUAAUGGUAACGGGUCUCCCUCCUAGGGAGAAGACUGCCGGUUCGAGUCCCGUACGGAACG — lower, ≤ 0.5
- GUUUCGUUGGCGUAAUGGUAACGCGCCUCCCUCCUAAGGAGAAAACUGCGGGUUCGAGUCCCGUACGGAACG — lower, 0.569
- GUUCCGUUGGCGUAAUGGUAACGCGUCUCCCUCCUAAGGAAAAGACUGCGGGUUCGAGUCCCGUACUGCACG — lower, ≤ 0.5
- GUUCUGUUGGCGUAAUGGUCACGCGUCUUCCUCAUAAGGAGAAGAAUGCAGGUUCGUGUCCCGUACGGAACG — lower, ≤ 0.5
- GUUUCGUUGGCGUGAUGGUAACGCGUCUCCCUCCUAAGGAGAAGACUGCGGGUUCGAGUCCCGUACGGAUCG — higher, 0.787
- GUUCCGUUGGCGUAAUGGUUCCGCGUCUCCCUCCUAAGGAGAAGACUGCGGGUUCGAGUCCCGUACGGAACG — lower, 0.651
- GUUCCGUAGGCGUAAUAGUAAUGUGUCCCCCUCCUAAGGAGAAGACUGCGGGUGCGCGUCCUGUACGGAACG — lower, ≤ 0.5
